# Only some compounds are listed: those with a hit (about 0.48% of all), similar ones and a draw of the others.
# Rce1 inhib – yeast Ras-converting enzyme inhibition | 290,000 tested, 0.27% active | yeast membranes, quenched prenylated peptide cleavage fluorescence | calls only | Q03530;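 active = fall in fluorescence gain of 50% or more versus controls, with final raw signal at or below 3038400; inconclusive = same 50% fall but final raw signal above 3038400; inactive = fall in fluorescence gain under 50%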;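 note: plate controls were neutral control wells for no effect and wells lacking membranes for full effect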
# Bfl-1 A1 inh – inhibitors of the anti-apoptotic protein A1, read as caspase activation; MEF A1-2A-BIM cells, Caspase-Glo 3/7 luminescence, 3 h; percent of clofoctol response, vehicle zero; 330,000 tested, 0.066% active; caspase activation, % (concentration not given with the values);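 active = over half of replicate activation scores above 10%, or exactly half above 10 with the replicate mean above 10; inconclusive = replicate mean below 10 yet half the replicates above 10; inactive = over half of replicates below 10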
# procasp3 activ – procaspase-3 (human) activation; activation, % at 8.5 µM; P42574; 330,000 tested, 0.11% active; AID 463141; recombinant procaspase-3 D3A, Ac-DEVD-pNA absorbance 405 nm;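 active = activation above the mean of all tested compounds plus 3 SD, cut at about 21% in these data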;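 note: 0% = DMSO alone and 100% = DMSO wells spiked with extra 5 µM PC-3 D3A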
# Target sequence (P42574 whole entry D9A/D28A/D175A): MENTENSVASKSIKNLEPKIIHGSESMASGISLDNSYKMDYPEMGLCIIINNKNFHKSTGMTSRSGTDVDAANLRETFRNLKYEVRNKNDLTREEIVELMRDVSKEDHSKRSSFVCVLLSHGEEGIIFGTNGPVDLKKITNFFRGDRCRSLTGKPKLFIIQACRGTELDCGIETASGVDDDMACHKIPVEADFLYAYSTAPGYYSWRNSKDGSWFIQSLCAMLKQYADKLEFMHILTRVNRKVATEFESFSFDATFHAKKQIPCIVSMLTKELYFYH
#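 Test system: Procaspase-3 D3A mutant; medium: Zinc-free HEPES/NaCl buffer with 0.01% Triton X-100 at pH 7.4; reagent: DEVD-pNA substrate; doses: one concentration, 8.5 µM nominal, 0.8% DMSO; times: 1 h preincubation plus 2 h reaction at 25 °C; signal: Epi-absorbance at 405 nm of released p-nitroaniline, 0 and 120 min; replicates: singlicate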
# PolyA inh – yeast polyadenylation inhibition. S. cerevisiae SKY197-pL101 polyadenylation reporter, beta-gal luminescence; efflux-impaired pdr1/pdr3 knockout yeast; score 100 = 6 SD above DMSO. 300,000 tested, 0.02% active. activity score, % at 12 µM. AID 1875;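 active = lowest replicate activity score at least 50, where 100 means six control SD above control mean; inconclusive = lowest score under 50 but half or more replicates reach 50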;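 note: yeast exposed to compound for 9 h at 30 °C; higher score means more reporter readthrough which indicates perturbed polyadenylation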
# proCasp7 act – counter-screen for procaspase-3 activators: activators of human procaspase-7; activation, % at 8.5 µM; recombinant procaspase-7, Ac-DEVD-pNA absorbance 405 nm; D23A/D198A/D206A triple mutant, cannot self-cleave; scale: DMSO 0, 5 µM enzyme 100; 330,000 tested, 0.093% active; P55210;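 active = percent activation above the screen-wide mean plus 3 SD, cut at about 25% in these data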
# Target sequence (P55210 whole entry D23A/D198A/D206A): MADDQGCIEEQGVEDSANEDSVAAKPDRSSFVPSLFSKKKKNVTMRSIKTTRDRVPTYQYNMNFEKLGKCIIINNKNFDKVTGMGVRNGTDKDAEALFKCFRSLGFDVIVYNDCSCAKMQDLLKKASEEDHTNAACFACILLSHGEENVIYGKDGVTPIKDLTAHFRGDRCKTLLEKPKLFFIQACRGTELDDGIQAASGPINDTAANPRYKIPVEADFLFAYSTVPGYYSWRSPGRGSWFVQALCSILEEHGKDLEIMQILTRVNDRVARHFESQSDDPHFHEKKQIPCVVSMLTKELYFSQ
#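 Assay system: Uncleavable procaspase-7 mutant enzyme; Input: 2 µM procaspase-7 mutant as dispensed; Also added: DEVD-pNA substrate; Medium: Zinc-free HEPES pH 7.4 with 300 mM NaCl, 0.01% Triton X-100; Timing: 1 h compound preincubation, 2 h substrate cleavage, 25 °C; Measured by: Epi-absorbance of released pNA at 405 nm, two timepoints.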
# PC3 dual counter – activates human procaspase-3, dual activator counter-screen; recombinant PC-3 D3A, Ac-DEVD-pNA absorbance 405 nm; aspartates 9, 28, 175 changed to alanine; 100% = enzyme control; 290 tested, under 10 active; AID 493114; shares compounds with proCasp7 act; activation, % at 8.5 µM;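 active = mean percent activation across triplicates above a set limit taken from the earlier primary procaspase-3 screen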;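 note: 0% = DMSO wells and 100% = DMSO wells with 5 µM added PC-3 D3A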
# PC7 dual conf – procaspase-7 (human) activation, dual activator confirmation; shares compounds with proCasp7 act; activation, % at 8.5 µM; recombinant procaspase-7, Ac-DEVD-pNA absorbance 405 nm; D23A/D198A/D206A mutant that cannot self-cleave; 290 tested, under 10 active; AID 493115;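 active = mean activation above a set limit carried over from the earlier primary screen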;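 note: 0% = DMSO only and 100% = DMSO with added 5 µM PC-7 enzyme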
# * = called active by the depositor; i = inactive; ? = inconclusive; / = no result shown; + = active, no number.
SMILES,Rce1 inhib,Bfl-1 A1 inh,procasp3 activ,PolyA inh,proCasp7 act,PC3 dual counter,PC7 dual conf
Nc1ccccc1-c1nc2ccccc2c(=O)o1,i,-2.0,27.3*,12.9,34.3*,-29.9,-35.6
CC(=O)Nc1ccc(C2=NN(c3ccccc3)C(c3ccccc3)C2)cc1 (centres undefined),i,0.0,217.8*,-6.1,46.0*,-28.5,-35.9
Cc1cc(C)c(S(=O)(=O)c2ccccc2)c(OC(=O)c2c(Cl)cc(Cl)cc2Cl)n1,i,0.1,-1.1,-12.2,26.5*,1.8,2.7
CC(=O)Nc1ccc(C2CC(c3ccc(Cl)cc3)=NN2c2ccccc2)cc1 (centres undefined),i,2.2,163.4*,22.4,136.2*,-27.9,-33.8
COc1ccc(C2CC(c3ccccc3)=NN2c2ccc(S(N)(=O)=O)cc2)cc1 (centres undefined),i,1.3,27.9*,-4.3,50.8*,-28.4,-35.3
Cc1nnc(NC(=O)c2c(-c3ccccc3)noc2C)s1,i,-0.8,4.7,-1.0,26.5*,1.0,-1.5
CCOC(=O)Cn1c(C)c(Br)c(COC)c(C#N)c1=O,/,0.9,-0.9,2.6,3.4,/,/
CCOc1ccccc1NC(=O)COc1coc(CN2CCCc3ccccc32)cc1=O,i,0.2,-4.5,28.6,1.1,/,/
CCN(CC)c1ccc(/C=N/NC(=S)NCc2ccccc2)cc1,i,-0.1,67.0*,-36.9,42.8*,-26.1,-28.9
CC(C)OC(=O)CC(=O)CSc1nc2c(cc1C#N)CCCCCC2,i,0.0,61.6*,-11.5,75.4*,-29.0,-27.3
CCc1cccc(NC(=O)C2CCCN(c3ncnc4c3nc3n4CCCCC3)C2)c1 (centres undefined),i,0.4,4.8,36.0,4.8,/,/
COc1cccc(-c2nn(C)c3sc(C(=O)NCCCN(C)Cc4ccccc4)cc23)c1,i,0.4,-7.3,-3.4,-4.9,/,/
COc1cccc(N(C(=O)c2snc(C(N)=O)c2N)C(C(=O)NCc2ccccc2)c2ccc(O)cc2)c1 (centres undefined),i,-0.8,33.0*,-5.9,79.1*,-4.4,-10.8
CC(C)OC(=O)c1sc2nc(-c3ccccc3)ccc2c1N,i,-6.4,7.8,-10.6,33.8*,-28.0,-35.1
COc1cc(OC)c(N(C)S(=O)(=O)c2cccc(C(=O)OCC(=O)c3c[nH]c4ccccc34)c2)cc1Cl,i,0.3,0.2,2.4,3.0,/,/
Oc1c(Cl)cc(Cl)cc1/C=N/NC(=S)NC1CC2C=CC1C2 (centres undefined),i,0.2,42.9*,-15.6,40.0*,-29.7,-34.5
c1ccc(N2CC3CCc4ccccc4C3=N2)cc1 (centres undefined),/,-2.4,39.3*,0.1,72.4*,-29.8,-35.1
COc1ccc(CCN(Cc2nc3ccccc3c(=O)[nH]2)C(=O)C2CC2)cc1,i,0.0,7.1,2.1,11.4,/,/
O=C(CN1CCN(C(=O)C2CCCO2)CC1)Nc1cc(Cl)ccc1Cl (centres undefined),i,0.3,0.6,8.6,-0.9,/,/
COc1ccc(OC)c2sc(N3CCCCC3)nc12,i,0.6,-0.6,11.6,28.2*,4.9,-1.6
O=c1[nH]c(N/N=C\c2ccc3c(c2)OCO3)nc2ccccc12,i,-5.5,24.2*,-12.0,27.5*,1.3,-3.0
C=CCNC(=S)N/N=C/c1ccc(C(F)(F)F)cc1,i,1.4,-0.3,-10.0,-0.1,/,/
CS(=O)(=O)Nc1ccc(C2=NN(C(=O)c3ccccc3)C(c3cccs3)C2)cc1 (centres undefined),i,0.4,-1.1,9.4,1.2,/,/
Cc1ccc(S(=O)(=O)N(C)c2ccc(OCC(=O)Nc3cccc(-n4cnnn4)c3C)cc2)cc1,i,-0.3,-1.9,-1.3,1.3,/,/
CCCCCCCCCC(=O)N1c2ccccc2NC(=O)C1CC(=O)Nc1ccc(C(=O)O)cc1 (centres undefined),i,-0.2,-1.6,3.5,3.5,/,/
SMILES,Rce1 inhib,Bfl-1 A1 inh,procasp3 activ,PolyA inh,proCasp7 act,PC3 dual counter,PC7 dual conf
O=S(=O)(c1ccccc1)c1ncc(C(F)(F)F)cc1Cl,i,/,/,-0.9,/,/,/
O=C1OCCN1C(=O)[C@H]1[C@H](c2ccc(F)cc2)C(c2cccc(Cl)c2)=NN1c1ccccc1,/,/,6.6,/,2.3,/,/
CCOc1ccc2nc(-c3cc(NC(C)=O)ccc3O)sc2c1,i,-0.3,5.2,26.5,30.7*,2.0,-1.1
O=C(Cn1nnc(-c2ccccc2)n1)NNC(=O)c1ccco1,i,-0.4,-3.1,11.2,6.9,/,/
CCN(CC)c1ccc(-c2nn3c(-c4ccccc4OC)nnc3s2)cc1,i,2.1,-1.3,-26.8,32.6*,-30.6,-36.0
C=CCOC(=O)C1=C(C)NC(SCC)=C(C#N)C1c1ccc(Cl)cc1 (centres undefined),i,0.2,17.5,-20.4,25.6*,5.1,6.2
C=COCCCNc1ncnc2sc(-c3ccccc3)cc12,i,0.7,0.3,-2.2,-5.3,/,/
CCOC(=O)c1cc(-c2ccc3c(c2)OCCO3)nc2c1c(C)nn2CCC#N,i,-0.8,25.2*,9.6,53.9*,-28.7,-35.0
c1ccc(Cn2c(-c3ccco3)nc3nc4ccccc4nc32)cc1,i,-10.5,12.5,-21.6,45.5*,-30.9,-35.7
COC(=O)c1c(NC(=O)/C=C/C(=O)O)sc(C)c1-c1ccc(C(C)C)cc1,i,-0.4,-0.1,-1.6,-6.7,/,/
COc1cccc(-c2cc3nc(-c4ccccc4)cc(N4CCC5(CC4)OCCO5)n3n2)c1,i,1.6,31.7*,-16.3,38.1*,-30.0,-36.9
CCOC(=O)C1=C(C)OC(N)=C(C#N)C1c1cc(OC)c2c(c1)OCO2 (centres undefined),i,1.0,1.5,-2.6,17.8,/,/
CN(C)c1nc(-c2ccccc2)c2cnn(Cc3ccccc3)c2n1,i,-0.2,18.3,-5.9,34.5*,-28.8,-36.0
Cn1c(Cc2ccccc2)nnc1SCc1ccc(C(=O)O)cc1,i,2.0,-18.5,7.2,6.5,/,/
O=C(CCl)N(CCc1ccccc1)CCc1ccccc1,i,0.1,13.7,-10.4,10.1,/,/
O=C(O)c1ccc(N2N=C(c3ccccc3)CC2c2ccccc2)cc1 (centres undefined),i,0.5,3.6,-22.3,-4.9,/,/
CC(NCc1ccccc1)c1ccccc1O (centres undefined),i,0.1,1.5,3.1,27.9*,1.7,1.1
Cc1ccccc1N(C(=O)c1snc(C(N)=O)c1N)C(C(=O)NCc1ccccc1)c1ccc(O)cc1 (centres undefined),i,0.3,-97.9,6.5,40.2*,-28.0,-35.4

# Compound activity from PubChem.
